Assay outcomes: PubChem BioAssay, Broad Institute
PfHsp90 yeast 2 = growth inhibition of PfHsp90-expressing yeast, primary screen, antimalarial PfHsp90 inhibitor project, S. cerevisiae, BacTiter-Glo luminescence, single point, set 2; BacTiter-Glo ATP, 48 h; yeast lacking PDR1 and PDR3 efflux regulators; inhibition, % at 9.4 µM; 310,000 tested, 0.32% active; AID 504621, 2011;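 active = every replicate shows inhibition above about 80%, whatever the replicate mean, limit read from the data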;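 also: 0% = DMSO neutral controls and 100% = 20 µM radicicol positive controls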
CSC inhib = cancer stem cell viability inhibitors, primary screen, luminescence | 300,000 tested, 1.1% active | cancer stem cell-like cells viability | inhibition, % at 7.5 µM | AID 2717, 2010; in the data active = inhibition above about 75%; tested in HMLE shEcad cells
HIF activator = HIF pathway transcriptional activators, primary screen, cell-based, U2OS HRE-luciferase, luminescence | U2OS HRE-luciferase reporter; normalized: DMSO 0%, desferrioxamine 100% | activation, % at 7.5 µM (by protocol) | 300,000 tested, 0.32% active | AID 1910, 2009;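 active = mean activation of at least 10% of the iron chelator positive control signal, with at least half of replicates also reaching 10%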
Beta cell apopt = inhibitors of cytokine-induced beta cell apoptosis, primary screen, luminescence; INS-1E cytokine-induced death, ATP luminescence, 48 h; percent of positive-control rescue, neutral wells zero; protection from apoptosis, % (test concentration not listed); 300,000 tested, 0.8% active;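 active = Every replicate reaches about 75%, or at least half do and their mean reaches it too, limit read from the data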;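 also: 0% = cytokine-treated negative control wells and 100% = positive control rescue; higher means more ATP so stronger rescue from cytokine killing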
T cruzi inh = inhibitors of intracellular T. cruzi growth, primary screen, luminescence, NIH3T3 host cells. 300,000 tested, 1.4% active. AID 1885, 2009. T. cruzi beta-gal in NIH3T3, 90 h. inhibition, % (concentration not given with the values);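 active = mean inhibition across valid replicates above about 55%, limit read from the data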;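 also: signal also drops with host cell toxicity which is not excluded here; 0% = plate median of DMSO wells and 100% = zero luminescence signal; higher percent means less beta-gal luminescence so fewer parasites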
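System: Mouse NIH/3T3 fibroblasts infected with β-gal-expressing T. cruzi Tulahuen C4 | Quantity: NIH/3T3 cells, 5,000 per well | Reagent: 5000 reporter trypomastigotes per well | Dosing: Compound pinned at 50 nL/well, DMSO | Schedule: 3 h host attachment, then at least 90 h co-culture | Detection: GalScreen luminescence, 60 min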
SKKanGAS inh = S. pyogenes SKKanGAS growth inhibitors in kanamycin, primary screen, streptokinase expression inhibitor project, SKKanGAS strain, BacTiter-Glo luminescence; 6 h; inhibition, % at 7.5 µM; 300,000 tested, 1.3% active;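 active = mean replicate score, as percent of positive control median, at least 50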;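 also: strain carries kanamycin resistance gene driven by streptokinase promoter and grows in 40 µg/ml kanamycin; loss of luminescence reflects streptokinase promoter inhibition or plain growth inhibition; 0% = median of DMSO wells and 100% = positive control at its reference dose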
Active calls of the source: *; / = no result shown. Most compounds without a hit are left out; they make up all but 3.6% or so of the library.

SMILES	PfHsp90 yeast 2	CSC inhib	HIF activator	Beta cell apopt	T cruzi inh	SKKanGAS inh
O=C(NCCCN1CCOCC1)c1ccc(Sc2ccc(F)cc2)c([N+](=O)[O-])c1	-33	46	0	3	61*	-6
c1ccc(Nc2ccc3c4c(cccc24)CC3)cc1	-5	12	0	2	65*	23
O=C(Nc1ccc(S(=O)(=O)NC2=NCCCCC2)cc1)c1ccc([N+](=O)[O-])s1	1	55	-1	54	65*	23
Cc1cc(CN2CCC(n3nccc3NC(=O)c3ccccc3C)CC2)n[nH]1	-9	0	-1	-1	-4	2
O=C(Nc1cc(S(=O)(=O)Nc2ccc(Cl)cc2)ccc1N1CCCCC1)c1ccc(F)cc1	18	90*	-1	112*	19	55*
Cc1ccc(S(=O)(=O)N2C[C@@H]3CCCC[C@@H]3[C@@H](C)[C@H]2CC(=O)c2ccccc2)cc1	6	/	/	/	/	/
CC(=O)OCC1=C(C(=O)O)N2C(=O)C(NC(=O)c3ccc(F)cc3)C2SC1 (centres undefined)	-1	-8	0	-4	-11	90*
O=C(Nc1ccc(Cl)cc1)Nc1csc([N+](=O)[O-])c1	/	36	2	80*	30	3
Cc1ccc(C#CC[N+](C)(C)CC#Cc2ccccc2)cc1	-6	-3	0	11	57*	14
CC(C)OCCCN1CC(=O)N2C(c3cccc([N+](=O)[O-])c3)c3[nH]c4ccccc4c3C[C@H]2C1=O (some centres undefined)	-22	2	0	2	-2	19
Clc1ccc2c(SCC3CO3)c3ccccc3nc2c1 (centres undefined)	8	/	/	/	/	/
CC(C)CNC(=O)COC(=O)c1c2c(nc3ccccc13)/C(=C\c1cccs1)CC2	-8	/	/	/	/	/
CCOc1cccc(N2C(=O)CC(N(CCc3ccc(OC)c(OC)c3)C(=O)CC)C2=O)c1 (centres undefined)	-1	3	0	-2	-11	-5
CCC(C)c1ccc(NC(=O)c2cccnc2)cc1 (centres undefined)	31	-6	3	12	8	-9
Cc1cccc(NC(=S)NNc2ncc(C(F)(F)F)cc2Cl)c1	-8	-18	-1	10	-14	-8
CCOC(=O)CC1CCCCN1C(=O)CCCn1nnnc1CN1CCC(C)CC1 (centres undefined)	8	12	0	-3	14	-4
O=C(Nc1nc(-c2ccc(F)cc2)cs1)C1CCN(C(=O)c2ccc(F)cc2)CC1	2	19	-3	-5	55*	21
O=C1Nc2ccccc2Oc2cc([N+](=O)[O-])ccc21	/	14	0	13	67*	9
O=[N+]([O-])c1cc(Br)c(O)c(/C=N/Nc2nnnn2-c2cccc3ccccc23)c1	-4	51	0	/	-11	66*
CC(=O)C1=NN(c2ccccc2)C(c2ccc3c(c2)OCO3)N1c1ccccc1 (centres undefined)	-20	14	0	-2	20	-1
CCC(C)N1CCN(S(=O)(=O)Cc2ccccc2)CC1 (centres undefined)	2	0	0	-3	3	0
CCCCC(=O)N1CCN(c2nc3ccc(F)cc3s2)CC1	8	9	9.8*	/	-14	4
FC(F)(F)c1ccccc1NC(=S)N1CCN(Cc2ccc3c(c2)OCO3)CC1	2	/	0	82*	-1	0
Cc1ccc(NC(=O)CN2CCN(CCN=CC3=C(O)CC(c4ccc(C)cc4)CC3=O)CC2)cc1 (centres undefined)	/	-4	0	-3	-4	5
CCS(=O)(=O)c1ccc(O)c(NC(=O)Nc2ccccc2OC)c1	14	3	0	/	-10	-7
CC(Sc1nnc2c(n1)[nH]c1ccccc12)C(=O)N(C)C1CCCCC1 (centres undefined)	-18	10	0	100*	3	7
